This is an account of results in ChEMBL document CHEMBL1123454, “New alpha-methylene gamma-lactone derivatives of substituted nucleic acid bases as potential anticancer agents” (1986).

Structures are written as SMILES. Values after ≈ are worked out from the molar mass of the structure shown.

In assay [1] the test system is Mus musculus. Kind of assay: Average survival days was measured by administrating the compound to Ehrlich ascites carcinoma (EAC) in swiss mice at 25 mg/kg dose. Format: functional. Summed up: (§1)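 Swiss male mice (18–20 g) inoculated ip on day 0 with 1×10^6 EAC cells diluted in normal saline. Daily ip treatment began 24 h later for 7 days, compound homogenized in saline with 2% Tween-80, dose volume ≤0.01 mL/g; vehicle controls. Six mice per dose, one control group per six groups. Deaths counted daily; median survival times, T/C.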

Assay [2] relates to Mus musculus. Nature of the assay: Average survival days was measured by administrating the compound to Ehrlich ascites carcinoma(EAC) in swiss mice at 12 mg/kg dose. Type of assay: functional. The gist of the method: as §1
Assay [3] has as its system Mus musculus. Nature of the assay: Compound was tested in vivo for antitumor activity at 12 mg/kg dose. Type of assay: functional. The gist of the method: (§2)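 Swiss male mice (18–20 g) inoculated ip on day 0 with 1×10^6 Ehrlich ascites carcinoma cells in 0.2 mL saline. Starting 24 h later, ip dosing once daily for 7 days; compound homogenized in saline with 2% Tween-80, at most 0.01 mL/g. Controls received vehicle alone. Six mice per dose, one control group per six groups. Deaths counted daily; median survival times expressed as T/C.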

The test system of assay [4] is Mus musculus. Nature of the assay: Compound was tested in vivo for antitumor activity at 25 mg/kg dose. Format: functional. Summed up:
as §2

The subject of a further assay is PS. Kind of assay: In vitro concentration required to reduce the growth rate of PS cells in culture by 50%. The note with it: Mus musculus, read-out: ED50 (the source's name).
Assay [5] in a line: In vitro concentration required to reduce the growth rate of KB cells in culture by 50%. Format: functional. To be noted: Homo sapiens, read-out: ED50 (the source's name). The gist of the method: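 Cytotoxicity screened at the National Cancer Institute by its standard protocol against murine P-388 lymphocytic leukemia (PS) and human nasopharyngeal carcinoma KB cells in culture. ED50 (μg/mL) is the concentration that halves the growth rate relative to control cultures.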

Assay [6] concerns Mus musculus. Nature of the assay: Average survival days was measured by administrating the compound to Ehrlich ascites carcinoma (EAC) in swiss mice at 12 mg/kg dose. Format: functional. Summed up: as §1

As for `C=C1CC(CC)(CCn2cc(F)c(=O)[nH]c2=O)OC1=O` (stereo not given), the Average survival days in the assay with Mus musculus [1] worked out at 19.5; with Mus musculus [2], 23. Further, the figures for the T/C with Mus musculus [3] and with Mus musculus [4] were 148 and 126, respectively.

On to `C=C1CC(CC)(CCn2cc(C)c(=O)[nH]c2=O)OC1=O` (stereo not given), for which the Average survival days in the assay with Mus musculus [1] is 25.5; in the assay on Mus musculus [2] it was 24.5. In addition, the T/C is recorded as 163 in the assay with Mus musculus [3] and 170 in the assay on Mus musculus [4].

`C=C1CC(CC)(CCn2cnc3c(S)ncnc32)OC1=O` (stereo not given): the Average survival days with Mus musculus [1] is listed as 17.5; in the assay on Mus musculus [2], 18. The T/C amounted to 116 in the assay with Mus musculus [3] and 113 with Mus musculus [4].

`C=C1CC(C)(Cn2cnc3c(Cl)ncnc32)OC1=O` (stereo not given): the results for the EC50 (with PS; in assay [5]) were 0.17 µg/mL (≈ 0.61 µM) and 1.5 µg/mL (≈ 5.38 µM), respectively. Moreover, the Average survival days in the assay on Mus musculus [1] is 24; in the assay on Mus musculus [2], 20. The results for the T/C in the assay on Mus musculus [3] and with Mus musculus [4] were 133 and 160, respectively.

As to `C=C1CC(CC)(CCn2ccc(=O)[nH]c2=O)OC1=O` (stereo not given), the results for the EC50 (in the assay on PS; in assay [5]) were 0.35 µg/mL (≈ 1.32 µM) and 2.8 µg/mL (≈ 10.6 µM), respectively. Further, the Average survival days in the assay with Mus musculus [1] turned out to be 19.5; in the assay on Mus musculus [6], 20. Also, the T/C in the assay on Mus musculus [3] was found to be 129; with Mus musculus [4], 126.

As for `C=C1CC(C)(Cn2cnc3c(S)ncnc32)OC1=O` (stereo not given), the EC50 (in the assay with PS; in assay [5]) was > 10 µg/mL each time. In addition, the Average survival days in the assay with Mus musculus [1] is 18.5; in the assay with Mus musculus [2], 16. Also, the T/C in the assay with Mus musculus [3] was found to be 107; in the assay on Mus musculus [4], 123.

Take `C=C1CC(C)(Cn2cnc3c(O)ncnc32)OC1=O` (stereo not given): the results for the Average survival days in the assay with Mus musculus [1] and with Mus musculus [2] were 16.5 and 16, respectively. For the same compound, the values for the T/C in the assay with Mus musculus [3] and in the assay on Mus musculus [4] were 107 and 110, respectively.

Turning to `C=C1CC(CC)(CCn2cnc3c(Cl)ncnc32)OC1=O` (stereo not given), the results for the EC50 (in the assay with PS; in assay [5]) were 0.25 µg/mL (≈ 0.815 µM) and 2.6 µg/mL (≈ 8.48 µM), respectively. Moreover, the Average survival days in the assay with Mus musculus [1] was 25; in the assay with Mus musculus [2], 19.5. The T/C with Mus musculus [3] turned out to be 126; with Mus musculus [4], 161.

On to `C=C1CC(CC)(CCn2cc(F)c(=O)n(CCC3(CC)CC(=C)C(=O)O3)c2=O)OC1=O` (stereo not given), for which the Average survival days in the assay on Mus musculus [1] turned out to be 21; with Mus musculus [2], 23.5. In addition, the values for the T/C with Mus musculus [3] and with Mus musculus [4] were 138 and 123, respectively.

On to `C=C1CC(CC)(CCn2cnc3c(O)ncnc32)OC1=O` (stereo not given), for which the results for the Average survival days in the assay on Mus musculus [1] and with Mus musculus [2] were 17 and 17.5, respectively. The T/C in the assay with Mus musculus [3] stood at 113; in the assay on Mus musculus [4] it was 109.

As to `O=c1[nH]cc(F)c(=O)[nH]1` [FLUOROURACIL], the Average survival days in the assay with Mus musculus [1] was 33. In addition, the T/C in the assay with Mus musculus [4] is given as 220.
